Measured values from ChEMBL document CHEMBL3286292, “Synthesis and antimicrobial activity of amine linked bis- and tris-heterocycles” (2014).
Activity calls are given as the source filed them. No cut-off for these calls is given here.

How the values were obtained:
Format in all cases: functional
Pseudomonas aeruginosa [1] = experiment: Antibacterial activity against Pseudomonas aeruginosa assessed as growth inhibition at 100 ug/well after 24 hrs by agar well diffusion method; settings: for zone of inhibition at 100 µg/disc: read-out: DIZ
Outline: (§1)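 Agar well diffusion on […] swabbed with a 24 h broth culture. Samples were dissolved in DMSO and loaded at three per-well amounts into 6 mm wells. Incubation was 37 °C for 24 h, then inhibition zone diameter was read in mm. DMSO served as the negative control. Runs were in duplicate and averaged.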

Klebsiella pneumoniae [2] = experiment: Antibacterial activity against Klebsiella pneumoniae assessed as growth inhibition at 25 ug/well after 24 hrs by agar well diffusion method; settings: for zone of inhibition at 25 µg/disc: read-out: DIZ; outline: as §1
Bacillus subtilis [3] = experiment: Antibacterial activity against Bacillus subtilis assessed as growth inhibition at 50 ug/well after 24 hrs by agar well diffusion method; settings: for zone of inhibition at 50 µg/disc: read-out: DIZ; outline: as §1
Bacillus subtilis [4] = experiment: Antibacterial activity against Bacillus subtilis assessed as growth inhibition at 25 ug/well after 24 hrs by agar well diffusion method; settings: for zone of inhibition at 25 µg/disc: read-out: DIZ; outline: as §1
Aspergillus niger [5] = experiment: Antifungal activity against Aspergillus niger assessed as inhibition of spore germination at 50 ug/well after 48 hrs by agar well diffusion method; settings: for zone of inhibition at 50 µg/disc: read-out: DIZ
Outline: (§2)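 Well diffusion using 6 mm bored wells loaded with DMSO solutions at three per-well amounts, with a DMSO negative control. Plates were held at 28 °C for 48 h, then zone of inhibition diameter was measured in mm. Runs were in duplicate and averaged.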

Pseudomonas aeruginosa [6] = experiment: Antibacterial activity against Pseudomonas aeruginosa assessed as growth inhibition at 50 ug/well after 24 hrs by agar well diffusion method; settings: for zone of inhibition at 50 µg/disc: read-out: DIZ; outline: as §1
Klebsiella pneumoniae [7] = experiment: Antibacterial activity against Klebsiella pneumoniae assessed as growth inhibition at 100 ug/well after 24 hrs by agar well diffusion method; settings: for zone of inhibition at 100 µg/disc: read-out: DIZ; outline: as §1
Klebsiella pneumoniae [8] = experiment: Antibacterial activity against Klebsiella pneumoniae assessed as growth inhibition at 50 ug/well after 24 hrs by agar well diffusion method; settings: for zone of inhibition at 50 µg/disc: read-out: DIZ; outline: as §1
Staphylococcus aureus [9] = experiment: Antibacterial activity against Staphylococcus aureus assessed as growth inhibition at 25 ug/well after 24 hrs by agar well diffusion method; settings: for zone of inhibition at 25 µg/disc: read-out: DIZ; outline: as §1
Bacillus subtilis [10] = experiment: Antibacterial activity against Bacillus subtilis assessed as growth inhibition at 100 ug/well after 24 hrs by agar well diffusion method; settings: for zone of inhibition at 100 µg/disc: read-out: DIZ; outline: as §1
Aspergillus niger [11] = experiment: Antifungal activity against Aspergillus niger assessed as inhibition of spore germination at 25 ug/well after 48 hrs by agar well diffusion method; settings: for zone of inhibition at 25 µg/disc: read-out: DIZ; outline: as §2
Staphylococcus aureus [12] = experiment: Antibacterial activity against Staphylococcus aureus assessed as growth inhibition at 50 ug/well after 24 hrs by agar well diffusion method; settings: for zone of inhibition at 50 µg/disc: read-out: DIZ; outline: as §1
Pseudomonas aeruginosa [13] = experiment: Antibacterial activity against Pseudomonas aeruginosa assessed as growth inhibition at 25 ug/well after 24 hrs by agar well diffusion method; settings: for zone of inhibition at 25 µg/disc: read-out: DIZ; outline: as §1
Staphylococcus aureus [14] = experiment: Antibacterial activity against Staphylococcus aureus assessed as growth inhibition at 100 ug/well after 24 hrs by agar well diffusion method; settings: for zone of inhibition at 100 µg/disc: read-out: DIZ; outline: as §1

Row | SMILES | growth inhibition (GI) (Pseudomonas aeruginosa [1]) | growth inhibition (GI) (Klebsiella pneumoniae [2]) | growth inhibition (GI) (Bacillus subtilis [3]) | growth inhibition (GI) (Bacillus subtilis [4]) | zone of inhibition (Aspergillus niger [5]) | growth inhibition (GI) (Pseudomonas aeruginosa [6]) | growth inhibition (GI) (Klebsiella pneumoniae [7]) | growth inhibition (GI) (Klebsiella pneumoniae [8]) | growth inhibition (GI) (Staphylococcus aureus [9]) | growth inhibition (GI) (Bacillus subtilis [10]) | growth inhibition (GI) (Aspergillus niger [11]) | growth inhibition (GI) (Staphylococcus aureus [12]) | growth inhibition (GI) (Pseudomonas aeruginosa [13]) | growth inhibition (GI) (Staphylococcus aureus [14]) | zone of inhibition at 50 µg/disc (Bacillus subtilis [3]) [mm] | zone of inhibition at 50 µg/disc (Aspergillus niger [5]) [mm] | zone of inhibition at 100 µg/disc (Klebsiella pneumoniae [7]) [mm] | zone of inhibition at 50 µg/disc (Klebsiella pneumoniae [8]) [mm] | zone of inhibition at 100 µg/disc (Bacillus subtilis [10]) [mm] | zone of inhibition at 100 µg/disc (Staphylococcus aureus [14]) [mm] | other results
1 | NC(=S)N1N=C(Nc2nc(-c3ccccc3)cs2)C[C@@H]1c1ccccc1 | inactive | inactive | inactive | inactive | inactive | inactive | inactive | inactive | inactive | inactive | inactive | inactive | inactive | inactive |  |  |  |  |  |  | 
2 | NC(=S)N1N=C(Nc2nc(-c3ccccc3)co2)C[C@@H]1c1ccccc1 | inactive | inactive | inactive | inactive | inactive | inactive | inactive | inactive | inactive | inactive | inactive | inactive | inactive | inactive |  |  |  |  |  |  | 
3 | Cc1ccc(-c2coc(Nc3cc(-c4ccc(C)cc4)n(C(N)=S)n3)n2)cc1 | inactive | inactive |  | inactive |  | inactive |  |  | inactive |  | inactive | inactive | inactive |  | 7 | 6 | 8 | 7 | 8 | 6 | 
4 | Cc1ccc(-c2coc(NC3=NN(C(N)=S)[C@@H](c4ccc(C)cc4)C3)n2)cc1 | inactive | inactive | inactive | inactive | inactive | inactive | inactive | inactive | inactive | inactive | inactive | inactive | inactive | inactive |  |  |  |  |  |  | 
5 | NC(=S)n1nc(Nc2nc(-c3ccccc3)co2)cc1-c1ccccc1 | inactive |  |  |  |  | inactive |  |  |  |  |  |  | inactive |  | 9 | 9 | 12 | 9 | 11 | 10 | zone of inhibition at 25 µg/disc (Klebsiella pneumoniae [2]): 7 mm; zone of inhibition at 25 µg/disc (Bacillus subtilis [4]): 7 mm; zone of inhibition at 25 µg/disc (Staphylococcus aureus [9]): 6 mm; zone of inhibition at 25 µg/disc (Aspergillus niger [11]): 8 mm; zone of inhibition at 50 µg/disc (Staphylococcus aureus [12]): 8 mm
6 | Cc1ccc(-c2c[nH]c(NC3=NN(C(N)=S)[C@@H](c4ccc(C)cc4)C3)n2)cc1 | inactive | inactive | inactive | inactive | inactive | inactive | inactive | inactive | inactive | inactive | inactive | inactive | inactive | inactive |  |  |  |  |  |  | 
7 | Clc1ccc(-c2coc(Nc3cc(-c4ccc(Cl)cc4)n(-c4nc(-c5ccc(Cl)cc5)cs4)n3)n2)cc1 |  |  |  |  |  |  |  |  |  |  |  |  |  |  | 18 | 12 | 22 | 19 | 21 | 21 | zone of inhibition at 100 µg/disc (Pseudomonas aeruginosa [1]): 13 mm; zone of inhibition at 25 µg/disc (Klebsiella pneumoniae [2]): 17 mm; zone of inhibition at 25 µg/disc (Bacillus subtilis [4]): 16 mm; zone of inhibition at 50 µg/disc (Pseudomonas aeruginosa [6]): 10 mm; zone of inhibition at 25 µg/disc (Staphylococcus aureus [9]): 17 mm; zone of inhibition at 25 µg/disc (Aspergillus niger [11]): 11 mm; zone of inhibition at 50 µg/disc (Staphylococcus aureus [12]): 18 mm; zone of inhibition at 25 µg/disc (Pseudomonas aeruginosa [13]): 9 mm
8 | Cc1ccc(-c2csc(Nc3cc(-c4ccc(C)cc4)n(C(N)=S)n3)n2)cc1 |  |  |  |  |  |  |  |  |  |  |  |  | inactive |  | 12 | 13 | 16 | 13 | 14 | 15 | zone of inhibition at 100 µg/disc (Pseudomonas aeruginosa [1]): 8 mm; zone of inhibition at 25 µg/disc (Klebsiella pneumoniae [2]): 11 mm; zone of inhibition at 25 µg/disc (Bacillus subtilis [4]): 10 mm; zone of inhibition at 50 µg/disc (Pseudomonas aeruginosa [6]): 6 mm; zone of inhibition at 25 µg/disc (Staphylococcus aureus [9]): 11 mm; zone of inhibition at 25 µg/disc (Aspergillus niger [11]): 12 mm; zone of inhibition at 50 µg/disc (Staphylococcus aureus [12]): 13 mm
9 | Cc1ccc(-c2csc(NC3=NN(C(N)=S)[C@@H](c4ccc(C)cc4)C3)n2)cc1 | inactive | inactive | inactive | inactive | inactive | inactive | inactive | inactive | inactive | inactive | inactive | inactive | inactive | inactive |  |  |  |  |  |  | 
10 | NC(=S)n1nc(Nc2nc(-c3ccccc3)cs2)cc1-c1ccccc1 |  |  |  |  |  |  |  |  |  |  |  |  |  |  | 22 | 19 | 28 | 25 | 24 | 26 | zone of inhibition at 100 µg/disc (Pseudomonas aeruginosa [1]): 17 mm; zone of inhibition at 25 µg/disc (Klebsiella pneumoniae [2]): 23 mm; zone of inhibition at 25 µg/disc (Bacillus subtilis [4]): 21 mm; zone of inhibition at 50 µg/disc (Pseudomonas aeruginosa [6]): 15 mm; zone of inhibition at 25 µg/disc (Staphylococcus aureus [9]): 22 mm; zone of inhibition at 25 µg/disc (Aspergillus niger [11]): 17 mm; zone of inhibition at 50 µg/disc (Staphylococcus aureus [12]): 25 mm; zone of inhibition at 25 µg/disc (Pseudomonas aeruginosa [13]): 12 mm
11 | NC(=S)N1N=C(Nc2nc(-c3ccc(Cl)cc3)cs2)C[C@@H]1c1ccc(Cl)cc1 | inactive | inactive | inactive | inactive | inactive | inactive | inactive | inactive | inactive | inactive | inactive | inactive | inactive | inactive |  |  |  |  |  |  | 
12 | Cc1ccc(-c2csc(Nc3cc(-c4ccc(C)cc4)n(-c4nc(-c5ccc(C)cc5)cs4)n3)n2)cc1 |  |  |  |  |  |  |  |  |  |  |  |  |  |  | 15 | 16 | 18 | 15 | 18 | 18 | zone of inhibition at 100 µg/disc (Pseudomonas aeruginosa [1]): 11 mm; zone of inhibition at 25 µg/disc (Klebsiella pneumoniae [2]): 14 mm; zone of inhibition at 25 µg/disc (Bacillus subtilis [4]): 14 mm; zone of inhibition at 50 µg/disc (Pseudomonas aeruginosa [6]): 8 mm; zone of inhibition at 25 µg/disc (Staphylococcus aureus [9]): 14 mm; zone of inhibition at 25 µg/disc (Aspergillus niger [11]): 15 mm; zone of inhibition at 50 µg/disc (Staphylococcus aureus [12]): 15 mm; zone of inhibition at 25 µg/disc (Pseudomonas aeruginosa [13]): 7 mm
